This passage reports IC50 and inhibition results from ChEMBL document CHEMBL1139440, “Chemical function based pharmacophore generation of endothelin-A selective receptor antagonists” (J Med Chem, 2004).

For orientation: IC50 means the midpoint of a concentration-inhibition curve. Read a low IC50 as greater potency. In general, inhibition refers to the relative decrease from the control value, in per cent. Low values mean little suppression, high ones strong suppression.

SMILES strings stand for the structures. Square brackets hold non-standard residues; d marks the D form. Peptide text beside a SMILES is read from it. * marks the point of attachment. Cbz = O=C(OCc1ccccc1)*

One experiment deals with T1, Endothelin receptor type B (Homo sapiens, UniProt P24530).
T1 sequence (P24530 whole entry): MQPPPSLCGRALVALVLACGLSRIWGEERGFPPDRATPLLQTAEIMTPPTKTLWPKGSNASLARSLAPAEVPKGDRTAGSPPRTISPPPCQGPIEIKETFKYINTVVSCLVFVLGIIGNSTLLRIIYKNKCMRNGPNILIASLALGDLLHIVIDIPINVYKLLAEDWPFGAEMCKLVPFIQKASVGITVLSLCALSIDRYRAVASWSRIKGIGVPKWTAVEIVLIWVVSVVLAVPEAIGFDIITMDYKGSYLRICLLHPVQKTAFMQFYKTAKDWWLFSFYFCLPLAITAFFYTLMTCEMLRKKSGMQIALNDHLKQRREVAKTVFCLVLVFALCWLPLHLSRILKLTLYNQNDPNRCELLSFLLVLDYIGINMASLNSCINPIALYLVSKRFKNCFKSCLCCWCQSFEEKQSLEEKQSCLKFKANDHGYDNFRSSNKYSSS
Kind of experiment: Inhibitory concentration against Endothelin B receptor.
Details: not given
Take `CCCCN(CCCC)C(=O)CN1C[C@H](c2ccc3c(c2)OCO3)[C@@H](CC(=O)O)[C@@H]1c1ccc(OC)cc1`: the IC50 was found to be 5100 nM.
`CCCCC1=C(C(=O)O)[C@@H](c2ccc3c(c2)OCO3)Oc2ccc(OC(C)C)cc21` gave an IC50 of 400 nM. This IC50 lies about 13-fold lower than the previous one.
The same measure, in the same setting: then `COc1ccc(C(=O)/C(Cc2cccc(OC)c2)=C(\C(=O)O)c2ccc3c(c2)OCO3)cc1`, with 260 nM.

The target of the next experiment is T2, Endothelin-1 receptor (Rattus norvegicus, UniProt P26684).
T2 sequence (P26684 whole entry): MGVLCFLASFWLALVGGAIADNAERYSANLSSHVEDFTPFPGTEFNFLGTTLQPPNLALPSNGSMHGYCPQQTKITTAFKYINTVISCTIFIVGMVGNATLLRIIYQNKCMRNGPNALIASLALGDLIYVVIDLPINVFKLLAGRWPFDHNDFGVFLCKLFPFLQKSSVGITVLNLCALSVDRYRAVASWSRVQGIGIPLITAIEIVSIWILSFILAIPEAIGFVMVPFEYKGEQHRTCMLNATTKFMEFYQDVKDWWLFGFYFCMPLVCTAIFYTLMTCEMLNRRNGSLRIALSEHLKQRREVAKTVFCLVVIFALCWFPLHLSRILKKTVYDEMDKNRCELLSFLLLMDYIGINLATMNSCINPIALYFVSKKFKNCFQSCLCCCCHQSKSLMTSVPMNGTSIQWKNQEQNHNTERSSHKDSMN
Description: Ability to displace [125I]ET1 from the rat endothelin A receptor expressed in rat aorta smooth muscle cells. The experiment is classed as cell-based.
Details: not given
For `COC1=C(C(=O)O)[C@H](c2ccc3c(c2)OCO3)Oc2ccc(OC(C)C)cc21`, the IC50 came out at 5.2 nM.
Same read-out and setting: the figure for `CCc1ccc(C(=O)/C(Cc2ccccc2)=C(\C(=O)O)c2ccc3c(c2)OCO3)cc1` is 630 nM.
`COc1ccc(C(=O)/C(Cc2ccc(Cl)cc2)=C(\C(=O)O)c2ccc3c(c2)OCO3)cc1` yielded an IC50 of 110 nM.
Same read-out and setting: then `COc1ccc(C(=O)/C(Cc2ccccc2)=C(\C(=O)O)c2cc(OC)c3c(c2)OCO3)cc1`, with 6.7 nM; and `CCOc1ccc2c(c1)[C@@H](c1ccc(OC)cc1OCC(=O)O)N(CC(=O)O)[C@@H]2c1ccc2c(c1)OCO2`, with 5.4 nM; and `C/C=C/CC[C@H]1[C@H](C(=O)O)[C@@H](c2ccc3c(c2)OCO3)CN1CC(=O)N(CCCC)CCCC`, with 0.78 nM.
For `COc1cccc(C(=O)/C(Cc2ccccc2)=C(\C(=O)O)c2ccc3c(c2)OCO3)c1`, the half-inhibitory concentration (IC50) worked out at 500 nM.
Same read-out and setting: then `COC(=O)CCCCOc1cc(C/C(C(=O)c2ccc(OC)cc2)=C(/C(=O)O)c2ccc3c(c2)OCO3)cc(OC)c1OC`, with 0.05 nM; and `CCCCN(CCCC)C(=O)CN1C[C@H](c2ccc3c(c2)OCO3)[C@@H](CC(=O)O)[C@@H]1c1ccc(OC)cc1`, with 0.5 nM; and `COc1cc(/C(C(=O)O)=C(\CC2CCCCC2)C(=O)c2ccc3c(c2)OCCO3)cc2c1OCO2`, with 3.5 nM.
The same measure, in the same setting: the figure for `COc1ccc([C@@H]2[C@@H](CC(=O)O)[C@H](c3ccc4c(c3)OCO4)CN2CC(N)=O)cc1` is 2030 nM; for `COc1ccc(C(=O)/C(Cc2ccc(-c3ccccc3)cc2)=C(\C(=O)O)c2ccc3c(c2)OCO3)cc1` it is 200 nM.
Still for that read-out and setting: then `COc1ccc([C@H]2[C@H](C(=O)O)[C@@H](c3ccc4c(c3)OCO4)CN2CC(=O)NC(Cc2ccccc2)c2ccccc2)cc1` (stereo partly drawn), with 3.9 nM.
In the case of `COc1ccc(C(=O)/C(Cc2cc(OC)c(OC)c(OC)c2)=C(\C(=O)O)c2cc(OC)c3c(c2)OCO3)cc1`, the concentration for half-maximal inhibition (IC50) was found to be 0.5 nM.
The compound `COc1ccc(C/C(C(=O)c2ccc(OC)cc2)=C(/C(=O)O)c2ccc3c(c2)OCO3)cc1` gave an IC50 of 1.8 nM.
As to `CCOc1cc(C/C(C(=O)c2ccc(OC)cc2)=C(/C(=O)O)c2ccc3c(c2)OCO3)cc(OCC)c1OCC`, the IC50 amounted to 0.12 nM.
The same measure, in the same setting: then `CCOc1ccc2c(c1)[C@@H](c1ccc(OC)cc1)N(CC(=O)O)[C@@H]2c1ccc2c(c1)OCO2`, with 96 nM.
The same measure, in the same setting: then `COc1ccc([C@H]2[C@H](C(=O)O)[C@@H](c3ccc4c(c3)OCO4)CN2CC(=O)NC(c2ccccc2)C(C)C)cc1` (stereo partly drawn), with 0.7 nM.
On the same count and under the same terms, then `CCCNC(=O)CN1C[C@@H](c2ccc3c(c2)OCO3)[C@H](C(=O)O)[C@H]1c1ccc(OC)cc1`, with 45.3 nM; and `COc1ccc([C@H]2[C@H](C(=O)O)[C@@H](c3ccc4c(c3)OCO4)CN2CC(=O)Nc2cccc(C)c2C)cc1`, with 16 nM; and `CCCCN(CCCC)C(=O)CN1C[C@H](c2ccc3c(c2)OCO3)[C@@H](C(=O)O)[C@@H]1CCCCC(C)C`, with 0.29 nM.
For `COc1ccc(C(=O)/C(Cc2cccc3ccccc23)=C(\C(=O)O)c2ccc3c(c2)OCO3)cc1`, the IC50 worked out at 14 nM. Compared with the last compound, the IC50 is about 48-fold higher.
The same measure, in the same setting: the figure for `COc1ccc(C(=O)/C(Cc2cccc(OC)c2)=C(\C(=O)O)c2ccc3c(c2)OCO3)cc1` is 3 nM.
On the same count and under the same terms, the figure for `COc1ccc(C(=O)/C(Cc2ccccc2)=C(\C(=O)O)c2ccc3c(c2)OCO3)cc1OC` is 11 nM; for `CCCCC1=C(C(=O)O)C(c2ccc3c(c2)OCO3)Oc2ccc(OC(C)C)cc21` (stereo not drawn) it is 410 nM.

Another experiment addresses T3, Endothelin-1 receptor (Homo sapiens) (UniProt P25101).
T3 sequence (whole entry): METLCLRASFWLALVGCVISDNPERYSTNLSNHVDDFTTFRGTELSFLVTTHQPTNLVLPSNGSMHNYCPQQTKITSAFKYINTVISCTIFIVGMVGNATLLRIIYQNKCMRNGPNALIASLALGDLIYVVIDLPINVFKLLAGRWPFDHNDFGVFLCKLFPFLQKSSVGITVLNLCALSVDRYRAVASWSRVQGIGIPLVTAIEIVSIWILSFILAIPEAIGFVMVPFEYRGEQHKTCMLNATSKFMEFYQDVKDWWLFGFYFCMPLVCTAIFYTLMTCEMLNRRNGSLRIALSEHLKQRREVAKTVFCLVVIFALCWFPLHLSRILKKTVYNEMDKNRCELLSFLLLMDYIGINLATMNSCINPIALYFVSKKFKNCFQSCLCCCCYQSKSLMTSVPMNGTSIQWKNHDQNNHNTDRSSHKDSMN
Description: Inhibition of [125]ET-1 binding to human ETA receptor expressed in vero cells at 10E-4 M concentration.
Details: not given
The experiment is classed as cell-based. The essentials:
(§1)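 Vero (green monkey renal) cells grown as monolayers at 37 °C in MEM with 10% FBS, nonessential amino acids and penicillin/streptomycin under 5% CO2. Whole-cell binding was done in triplicate (2 × 10^5 cells/well) in HEPES-buffered saline at pH 7.4 with 50 pM [125I]ET-1 for 1 h. Nonspecific binding was defined with 500 nM ET-1. Compounds were tested at ca. 10^-10–10^-4 M. Bound radioactivity was collected by filtration and counted.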
Regarding `CCOc1cc(N2CCOCC2)c(OCC)cc1NS(=O)(=O)c1ccc(OC)cc1`, the inhibition stood at 77%.
Turning to `COc1ccc(NC(=O)CC(CC(=O)O)c2cc(OC)c(OC)c(OC)c2)cc1` (stereo not drawn), the inhibition worked out at 60%.

A further experiment concerns the target T4, Endothelin-1 receptor (Homo sapiens, UniProt P25101).
T4 sequence (P25101 whole entry): T3 sequence (whole entry)
Description: Inhibition of [125]ET-1 binding to human Endothelin A receptor expressed in vero cells. The format is cell-based.
Details: not given
The essentials:
as §1
Regarding `COC(=O)c1cc(S(=O)(=O)Nc2cccc(-c3cnco3)c2)oc1C`, the IC50 worked out at 6200 nM.
On the same count and under the same terms, the figure for `CC(C)C(NC(=O)OCc1ccccc1)C(=O)NC(Cc1ccc(O)cc1)C(=O)O` (stereo not drawn) (Cbz-Val-Tyr-OH; configuration not given here) is 220 nM.

In a further experiment the target is T3, Endothelin-1 receptor (Homo sapiens). To be noted: Vero.
Turning to `CC(C)C[C@@H]1NC(=O)[C@@H](C(C)C)NC(=O)[C@@H]2CCCN2C(=O)[C@@H](CC(=O)O)NC(=O)[C@@H](Cc2c[nH]c3ccccc23)NC1=O` (cyclo(L[dW][dD]P[dV])), it took 25 nM to reach half-maximal inhibition (IC50).
